Data taken from publication PMC10213863 (Cell Reports Medicine, 2023).

Columns and labels:
Type in all cases: cell-based
TLR1/2 [1] = target: T1, TLR1/2 (Homo sapiens, UniProt O60603+Q15399); experiment: Ramos Blue reporter B cell line, Pam3CSK4 stimulation; conditions: Ramos cells; up to 10 μM; n = 4, data not shown
Method in brief: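 Ramos Blue B reporter cells were pre-treated 30 min at 37°C, 5% CO2 with increasing concentrations of test compound or 0.25% v/v DMSO. They were then stimulated with the respective agonist, and reporter activity was read.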

TLR9 = target: T2, TLR9 (Homo sapiens, UniProt Q9NR96); experiment: Human PBMC assay, ODN2216-induced IFN-α
T2 sequence (Q9NR96 26-1032): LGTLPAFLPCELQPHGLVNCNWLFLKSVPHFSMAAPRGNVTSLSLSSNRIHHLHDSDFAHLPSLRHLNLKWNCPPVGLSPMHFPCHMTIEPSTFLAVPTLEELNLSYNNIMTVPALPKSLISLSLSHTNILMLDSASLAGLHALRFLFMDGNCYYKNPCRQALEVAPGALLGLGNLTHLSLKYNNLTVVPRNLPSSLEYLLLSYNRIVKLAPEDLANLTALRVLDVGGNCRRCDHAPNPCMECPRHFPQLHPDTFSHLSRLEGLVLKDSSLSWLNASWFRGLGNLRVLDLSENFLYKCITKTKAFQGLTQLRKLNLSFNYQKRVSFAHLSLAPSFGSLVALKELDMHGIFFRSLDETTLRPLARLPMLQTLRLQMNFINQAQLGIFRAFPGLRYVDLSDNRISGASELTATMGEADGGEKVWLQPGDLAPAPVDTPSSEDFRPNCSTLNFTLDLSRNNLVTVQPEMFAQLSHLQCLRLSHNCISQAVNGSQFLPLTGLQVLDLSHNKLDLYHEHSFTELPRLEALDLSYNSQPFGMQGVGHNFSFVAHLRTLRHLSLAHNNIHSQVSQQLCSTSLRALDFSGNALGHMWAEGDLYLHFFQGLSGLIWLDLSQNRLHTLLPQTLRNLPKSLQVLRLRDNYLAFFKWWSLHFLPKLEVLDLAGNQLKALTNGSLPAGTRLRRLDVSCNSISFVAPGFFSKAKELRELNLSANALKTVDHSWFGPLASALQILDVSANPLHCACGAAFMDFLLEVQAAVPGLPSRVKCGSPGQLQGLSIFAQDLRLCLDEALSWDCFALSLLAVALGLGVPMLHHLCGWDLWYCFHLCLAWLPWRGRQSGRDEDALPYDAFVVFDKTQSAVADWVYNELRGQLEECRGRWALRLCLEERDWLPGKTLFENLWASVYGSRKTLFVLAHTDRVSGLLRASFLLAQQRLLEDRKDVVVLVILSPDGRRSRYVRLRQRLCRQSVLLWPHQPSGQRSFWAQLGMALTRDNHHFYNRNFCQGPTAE
Method in brief: (§1)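 Human PBMCs were pre-incubated 30 min with test compound, then stimulated with the respective TLR or IL-1R agonist at doses from earlier work. Cytokines in supernatants were quantified by immunoassay. Viability across the dose range was checked by CellTiter-Glo.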

TLR8 = target: T3, TLR8 (Homo sapiens, UniProt Q9NR97); experiment: Human neutrophil ROS production, TL8-506 stimulation
T3 sequence (Q9NR97 27-1041): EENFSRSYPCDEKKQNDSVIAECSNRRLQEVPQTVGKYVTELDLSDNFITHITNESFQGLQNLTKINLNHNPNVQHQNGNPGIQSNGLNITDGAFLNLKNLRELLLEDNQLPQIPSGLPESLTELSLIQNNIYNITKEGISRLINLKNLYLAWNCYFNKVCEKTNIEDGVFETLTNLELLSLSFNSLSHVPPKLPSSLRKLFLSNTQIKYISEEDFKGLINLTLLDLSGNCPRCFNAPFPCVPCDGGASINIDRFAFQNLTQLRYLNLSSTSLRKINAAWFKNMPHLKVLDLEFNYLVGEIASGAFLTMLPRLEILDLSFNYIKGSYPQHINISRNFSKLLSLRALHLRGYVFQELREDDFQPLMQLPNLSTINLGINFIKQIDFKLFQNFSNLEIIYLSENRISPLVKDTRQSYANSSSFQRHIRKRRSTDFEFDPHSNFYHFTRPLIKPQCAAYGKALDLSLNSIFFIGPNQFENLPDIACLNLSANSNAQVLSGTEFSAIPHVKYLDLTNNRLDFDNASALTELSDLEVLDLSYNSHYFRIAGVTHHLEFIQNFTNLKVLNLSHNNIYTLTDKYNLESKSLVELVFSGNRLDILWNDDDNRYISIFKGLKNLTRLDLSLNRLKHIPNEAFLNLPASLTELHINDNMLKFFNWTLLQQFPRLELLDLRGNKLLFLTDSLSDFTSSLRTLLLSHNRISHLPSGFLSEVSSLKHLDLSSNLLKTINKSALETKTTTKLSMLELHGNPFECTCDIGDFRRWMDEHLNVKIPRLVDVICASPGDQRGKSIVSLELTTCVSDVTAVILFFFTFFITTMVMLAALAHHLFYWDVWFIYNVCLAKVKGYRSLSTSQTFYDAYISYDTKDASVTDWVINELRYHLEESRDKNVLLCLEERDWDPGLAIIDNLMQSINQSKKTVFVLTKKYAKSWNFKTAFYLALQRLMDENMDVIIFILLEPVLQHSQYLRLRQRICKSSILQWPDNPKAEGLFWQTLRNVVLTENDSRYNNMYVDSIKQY
Method in brief: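 Cells were pre-treated 30 min with increasing concentrations of test compound or 0.1% v/v DMSO. They were then stimulated 30 min at 37°C, 5% CO2 with TL8-506 or PMA (50 ng/mL). ROS was detected with 2 μM dihydrorhodamine for 15 min at 37°C and read by flow cytometry. Signals were normalized to vehicle; viability was checked by CellTiter-Glo.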

TLR7/8 = TLR7/8 (Homo sapiens, UniProt Q9NR97); experiment: Human neutrophil ROS production, R848 stimulation
TLR1/2 [2] = target: T1, TLR1/2; experiment: Human PBMC cytokine secretion, TLR1/2 agonist; conditions: human PBMCs; up to 10 μM; n = 5 donors, data not shown
Method in brief: as §1

T1 sequence (Q15399 25-786): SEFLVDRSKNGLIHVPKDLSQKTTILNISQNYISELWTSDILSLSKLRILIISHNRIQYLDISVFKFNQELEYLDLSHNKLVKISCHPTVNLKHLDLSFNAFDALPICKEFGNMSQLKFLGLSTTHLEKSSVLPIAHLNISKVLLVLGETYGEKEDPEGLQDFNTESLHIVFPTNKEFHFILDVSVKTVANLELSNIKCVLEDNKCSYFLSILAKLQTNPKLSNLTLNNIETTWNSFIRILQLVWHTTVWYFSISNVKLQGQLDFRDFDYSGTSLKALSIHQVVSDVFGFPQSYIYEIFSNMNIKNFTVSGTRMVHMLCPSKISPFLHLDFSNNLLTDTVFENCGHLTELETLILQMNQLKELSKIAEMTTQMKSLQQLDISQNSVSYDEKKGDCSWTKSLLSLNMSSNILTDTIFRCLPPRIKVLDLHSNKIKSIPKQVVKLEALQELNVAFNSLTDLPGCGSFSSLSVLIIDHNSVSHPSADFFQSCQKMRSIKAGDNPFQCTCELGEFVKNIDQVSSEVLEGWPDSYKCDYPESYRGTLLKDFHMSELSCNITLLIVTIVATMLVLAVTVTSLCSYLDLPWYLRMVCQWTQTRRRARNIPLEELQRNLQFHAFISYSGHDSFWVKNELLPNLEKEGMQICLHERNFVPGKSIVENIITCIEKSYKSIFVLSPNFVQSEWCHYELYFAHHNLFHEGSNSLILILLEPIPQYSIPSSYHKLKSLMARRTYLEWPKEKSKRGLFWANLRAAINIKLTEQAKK
T1 sequence (O60603 21-784): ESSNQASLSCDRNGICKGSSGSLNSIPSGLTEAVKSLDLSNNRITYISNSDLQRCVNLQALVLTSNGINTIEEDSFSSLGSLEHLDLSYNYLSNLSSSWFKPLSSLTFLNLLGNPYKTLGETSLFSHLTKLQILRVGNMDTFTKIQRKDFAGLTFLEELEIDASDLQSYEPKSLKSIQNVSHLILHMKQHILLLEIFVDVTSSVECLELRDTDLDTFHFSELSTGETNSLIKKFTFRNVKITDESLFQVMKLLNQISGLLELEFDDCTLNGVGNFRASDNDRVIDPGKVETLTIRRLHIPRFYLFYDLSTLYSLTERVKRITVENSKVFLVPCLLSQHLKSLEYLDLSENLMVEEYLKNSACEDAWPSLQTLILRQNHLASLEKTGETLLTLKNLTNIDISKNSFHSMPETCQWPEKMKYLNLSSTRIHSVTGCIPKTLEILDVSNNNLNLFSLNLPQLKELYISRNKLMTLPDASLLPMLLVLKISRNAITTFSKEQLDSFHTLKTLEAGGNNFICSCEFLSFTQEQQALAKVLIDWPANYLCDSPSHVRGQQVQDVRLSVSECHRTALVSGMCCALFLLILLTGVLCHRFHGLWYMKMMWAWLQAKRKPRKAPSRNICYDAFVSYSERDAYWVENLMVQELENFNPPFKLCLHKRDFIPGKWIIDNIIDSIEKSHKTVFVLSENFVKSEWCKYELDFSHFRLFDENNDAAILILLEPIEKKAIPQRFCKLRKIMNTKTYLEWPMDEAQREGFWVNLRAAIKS

Question: What does the source list for `Cc1cc(N2CCc3c(c(C)nn3CC34CCC(NC(=O)[C@@H]5COCCN5)(CC3)CC4)C2)c2cnn(C)c2n1` [MHV370, (S)-N-(4-((5-(1,6-dimethyl-1H-pyrazolo[3,4-b]pyridin-4-yl)-3-methyl-4,5,6,7-tetrahydro-1H-pyrazolo[4,3-c]pyridin-1-yl)methyl)bicyclo[2.2.2]octan-1-yl)morpholine-3-carboxamide]?
Answer: interference with TLR1/2-driven activity (TLR1/2 [1]): did not interfere; IC50 (TLR9): 1300 nM; IC50 (TLR8): 5.2 ± 1.5 nM; IC50 (TLR7/8): 3.8 ± 0.8 nM; interference with cytokine secretion, TLR1/2 agonist (TLR1/2 [2]): did not significantly interfere
